Assay results taken from ChEMBL document CHEMBL4196061, “Novel topoisomerase I inhibitors. Syntheses and biological evaluation of phosphorus substituted quinoline derivates with antiproliferative activity” (Eur J Med Chem, 2018).

Columns and labels:
A549 = assay: Antiproliferative activity against human A549 cells after 48 hrs by CCK-8 assay; assay type: functional, cell-based; conditions: A549, 48 h
How it was run: (§1)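 Cells seeded at 2-4 x 10^3 per well and grown overnight in 0.1 mL medium with 10% FBS at 37 °C under 5% CO2. Drugs were added on day 2 and cells incubated 48 h. CCK-8 was then added for 2 h at 37 °C and absorbance read at 450 nm. IC50 values were reported.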

HEK293 = assay: Antiproliferative activity against human HEK293 cells after 48 hrs by CCK-8 assay; conditions: HEK293, 48 h
SK-OV-3 = assay: Antiproliferative activity against human SKOV3 cells after 48 hrs by CCK-8 assay; assay type: functional, cell-based; conditions: SK-OV-3, 48 h; how it was run: as §1
MRC5 = assay: Antiproliferative activity against human MRC5 cells after 48 hrs by CCK-8 assay; assay type: cell-based; conditions: MRC5, 48 h; how it was run: as §1
[1] = biological target: T1, DNA topoisomerase 1 (Homo sapiens) (UniProt P11387); assay: (§2) Inhibition of recombinant human topoisomerase 1-mediated DNA relaxation expressed in Saccharomyces cerevisiae TopI null strain RS190 at 80 uM using negatively supercoiled pUC18 as substrate pretreated with enzyme for 15 mins followed by substrate addition measured after 3 mins by agarose gel electrophoresis
T1 sequence (whole entry): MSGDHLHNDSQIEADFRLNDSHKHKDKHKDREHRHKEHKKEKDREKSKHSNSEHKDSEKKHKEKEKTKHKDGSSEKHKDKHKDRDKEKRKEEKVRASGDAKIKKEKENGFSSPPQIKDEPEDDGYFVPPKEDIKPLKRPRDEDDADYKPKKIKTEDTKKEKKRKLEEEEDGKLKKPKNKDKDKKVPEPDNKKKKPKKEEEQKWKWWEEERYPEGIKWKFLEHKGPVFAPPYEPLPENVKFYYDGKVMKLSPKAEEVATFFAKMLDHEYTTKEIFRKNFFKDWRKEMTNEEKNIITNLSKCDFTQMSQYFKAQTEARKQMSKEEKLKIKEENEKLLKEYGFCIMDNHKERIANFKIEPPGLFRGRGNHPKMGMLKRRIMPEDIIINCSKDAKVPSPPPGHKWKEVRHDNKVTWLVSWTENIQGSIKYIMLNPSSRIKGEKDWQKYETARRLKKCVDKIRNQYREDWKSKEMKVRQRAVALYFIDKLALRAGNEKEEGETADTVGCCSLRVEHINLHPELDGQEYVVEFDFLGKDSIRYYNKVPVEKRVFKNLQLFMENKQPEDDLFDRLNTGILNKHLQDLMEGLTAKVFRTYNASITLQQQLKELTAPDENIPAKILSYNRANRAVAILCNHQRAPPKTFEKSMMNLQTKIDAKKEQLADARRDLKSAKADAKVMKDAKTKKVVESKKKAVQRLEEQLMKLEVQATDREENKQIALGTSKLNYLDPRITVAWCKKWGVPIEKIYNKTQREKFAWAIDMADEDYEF
How it was run: (§3)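 Human TopI was expressed from pHT143 (GAL promoter) in yeast RS190 and affinity-purified. Reactions used 110 ng/µL TopI and 0.5 µg supercoiled pUC18 in 20 µl buffer (20 mM Tris–HCl, 0.1 mM Na2EDTA, 10 mM MgCl2, 50 µg/mL acetylated BSA, 150 mM KCl, pH 7.5). Drug was mixed with enzyme before DNA was added, and reactions were stopped with SDS. Products were resolved on 1% agarose in TBE and stained with gel red.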

[2] = biological target: T1, DNA topoisomerase 1 (Homo sapiens); assay: as §2, with “1 min” for “3 mins”; how it was run: as §3
[3] = biological target: T1, DNA topoisomerase 1 (Homo sapiens); assay: as §2, with “15 secs” for “3 mins”; how it was run: as §3
[4] = biological target: T1, DNA topoisomerase 1 (Homo sapiens); assay: as §2, with “60” for “80”; how it was run: as §3
[5] = biological target: T1, DNA topoisomerase 1 (Homo sapiens); assay: as §2, with “20” for “80”; how it was run: as §3
[6] = biological target: T1, DNA topoisomerase 1 (Homo sapiens); assay: as §2, with “10” for “80”; how it was run: as §3
[7] = biological target: T1, DNA topoisomerase 1 (Homo sapiens); assay: as §2, with “40” for “80”; how it was run: as §3

| Structure (SMILES) | IC50 (A549) [µM] | IC50 (HEK293) [µM] | IC50 (SK-OV-3) [µM] | IC50 (MRC5) [µM] | inhibition [1] [%] | inhibition [2] [%] | inhibition [3] [%] | inhibition [4] [%] | inhibition [5] [%] | inhibition [6] [%] | inhibition [7] [%] |
| --- | --- | --- | --- | --- | --- | --- | --- | --- | --- | --- | --- |
| COc1ccccc1[C@@H]1C[C@H](c2ccccc2)c2cccc(P(=O)(c3ccccc3)c3ccccc3)c2N1 | 0.21 | 16.3 | > 50 | > 50 |  |  |  |  |  |  |  |
| O=P(c1ccccc1)(c1ccccc1)c1cccc2c(-c3ccccc3)cc(-c3ccc(F)cc3)nc12 | 2.26 | 17.2 | 8.16 | > 50 | 25 | 28 | 28 |  |  |  |  |
| S=P(c1ccccc1)(c1ccccc1)c1cccc2c1N[C@H](c1ccccc1)C[C@@H]2c1ccccc1 | 0.16 | > 50 | > 50 | > 50 | 76 | 81 | 81 | 0 | 0 | 0 | 0 |
| O=P(c1ccccc1)(c1ccccc1)c1cccc2c(-c3ccccc3)cc(-c3ccccc3)nc12 | 1.21 | 13.8 | 14.5 | > 50 | 8 | 57 | 57 |  |  |  |  |
| Fc1ccc([C@@H]2C[C@H](c3ccccc3)c3cccc(P(=S)(c4ccccc4)c4ccccc4)c3N2)cc1F | 0.08 | > 50 | > 50 | > 50 | 49 | 50 | 57 |  |  |  |  |
| FC(F)(F)c1ccc(-c2cc(-c3ccccc3)c3cccc(P(=S)(c4ccccc4)c4ccccc4)c3n2)cc1 | > 50 | > 50 | > 50 | > 50 | 81 | 81 | 81 | 24 | 10 | 8 | 18 |
| S=P(c1ccccc1)(c1ccccc1)c1cccc2c(-c3ccccc3)cc(-c3ccccc3)nc12 | > 50 | > 50 | > 50 | > 50 | 24 | 60 | 75 |  |  |  |  |
| O=P(c1ccccc1)(c1ccccc1)c1cccc2c1N[C@H](c1ccc(C(F)(F)F)cc1)C[C@@H]2c1ccccc1 | 0.5 | 28 | > 50 | > 50 | 16 | 56 | 61 |  |  |  |  |
| FC(F)(F)c1ccc([C@@H]2C[C@H](c3ccccc3)c3cccc(P(=S)(c4ccccc4)c4ccccc4)c3N2)cc1 | 0.22 | > 50 | > 50 | > 50 | 17 | 17 | 20 |  |  |  |  |
| Fc1ccc([C@H]2C[C@@H](c3ccc(F)cc3)Nc3c2cccc3P(c2ccccc2)c2ccccc2)cc1 | 0.08 | > 50 | > 50 | > 50 | 75 | 75 | 78 | 20 | 0 | 0 | 0 |
| Cc1ccc([C@H]2C[C@@H](c3ccc(F)cc3)Nc3c2cccc3P(c2ccccc2)c2ccccc2)cc1 | 0.25 | > 50 | > 50 | > 50 | 92 | 92 | 96 | 53 | 28 | 20 | 52 |
| Fc1ccc(-c2cc(-c3ccc(F)cc3)c3cccc(P(=S)(c4ccccc4)c4ccccc4)c3n2)cc1 | > 50 | > 50 | > 50 | > 50 |  |  |  |  |  |  |  |
| O=P(c1ccccc1)(c1ccccc1)c1cccc2c(-c3ccccc3)cc(-c3ccccn3)nc12 | 2.93 | 12 | 17.3 | > 50 | 11 | 52 | 58 |  |  |  |  |
| Cc1ccc([C@H]2C[C@@H](c3ccccc3)Nc3c2cccc3P(=O)(c2ccccc2)c2ccccc2)cc1 | 1.2 | 28 | > 50 | > 50 | 12 | 25 | 28 |  |  |  |  |
| FC(F)(F)c1ccc([C@@H]2C[C@H](c3ccccc3)c3cccc(P(c4ccccc4)c4ccccc4)c3N2)cc1 | 16.2 | > 50 | > 50 | > 50 | 59 | 61 | 61 |  |  |  |  |
| O=P(c1ccccc1)(c1ccccc1)c1cccc2c1N[C@H](c1ccccc1)C[C@@H]2c1ccccc1 | 1.72 | > 50 | > 50 | > 50 | 21 | 50 | 52 |  |  |  |  |
| O=P(c1ccccc1)(c1ccccc1)c1cccc2c(-c3ccc(F)cc3)cc(-c3ccc(F)cc3)nc12 | 3.82 | 12.5 | 6.77 | > 50 | 13 | 50 | 50 |  |  |  |  |
| O=P(c1ccccc1)(c1ccccc1)c1cccc2c(-c3ccccc3)cc(-c3ccc(C(F)(F)F)cc3)nc12 | 1.03 | 19.4 | 15.2 | > 50 | 28 | 28 | 31 |  |  |  |  |
| O=P(c1ccccc1)(c1ccccc1)c1cccc2c1N[C@H](c1ccc(F)cc1)C[C@@H]2c1ccc(F)cc1 | 0.25 | 23.9 | 17.8 | > 50 | 45 | 50 | 54 |  |  |  |  |
| O=P(c1ccccc1)(c1ccccc1)c1cccc2c(-c3ccccc3)cc(-c3cccc4ccccc34)nc12 | 6.32 | 54.4 | > 50 | > 50 | 65 | 87 | 89 |  |  |  |  |
| O=P(c1ccccc1)(c1ccccc1)c1cccc2c1N[C@H](c1ccc(F)cc1)C[C@@H]2c1ccccc1 | 2.69 | 26.5 | 24.1 | > 50 | 16 | 50 | 55 |  |  |  |  |
| Cc1ccc(-c2cc(-c3ccccc3)nc3c(P(=O)(c4ccccc4)c4ccccc4)cccc23)cc1 | 7.65 | 8.97 | 17.4 | > 50 | 5 | 7 | 7 |  |  |  |  |
| COc1ccccc1-c1cc(-c2ccccc2)c2cccc(P(=O)(c3ccccc3)c3ccccc3)c2n1 | 3.11 | 24.1 | 13.1 | > 50 | 63 | 83 | 90 |  |  |  |  |
| O=P(c1ccccc1)(c1ccccc1)c1cccc2c1N[C@H](c1cccc3ccccc13)C[C@@H]2c1ccccc1 | 3.57 | > 50 | > 50 | > 50 | 45 | 63 | 63 |  |  |  |  |
| COc1ccc([C@@H]2C[C@H](c3ccc(C)cc3)c3cccc(P(c4ccccc4)c4ccccc4)c3N2)cc1 | 2.48 | > 50 | > 50 | > 50 | 52 | 52 | 52 |  |  |  |  |
| Fc1ccc([C@@H]2C[C@H](c3ccccc3)c3cccc(P(=S)(c4ccccc4)c4ccccc4)c3N2)cc1 | 0.27 | > 50 | > 50 | > 50 | 37 | 39 | 41 |  |  |  |  |
